Assays:
[1] = biological target: T1, Adenosine receptor A2b (Homo sapiens) (UniProt P29275); assay: Displacement of [3H][…] from human adenosine A2B receptor expressed in CHO cells at 10 uM after 2 hrs by scintillation counting; assay type: cell-based
T1 sequence (whole entry): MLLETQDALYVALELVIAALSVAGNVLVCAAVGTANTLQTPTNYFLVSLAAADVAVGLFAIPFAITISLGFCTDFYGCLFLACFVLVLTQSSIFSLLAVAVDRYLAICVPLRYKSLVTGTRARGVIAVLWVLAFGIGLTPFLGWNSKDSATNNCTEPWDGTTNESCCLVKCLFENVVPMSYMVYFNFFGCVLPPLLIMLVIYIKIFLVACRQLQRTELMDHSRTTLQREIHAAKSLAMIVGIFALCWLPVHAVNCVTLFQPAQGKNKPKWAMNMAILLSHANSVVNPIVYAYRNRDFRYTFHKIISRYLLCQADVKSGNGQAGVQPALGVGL
How it was run: (§1)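 Stably transfected CHO membranes (15 μg protein) with 1.0 nM [3H]PSB603 final in 50 mM Tris·HCl pH 7.4, 1 U/mL ADA, 0.1% CHAPS, 2 h at 25 °C. Nonspecific binding with 100 μM NECA. GF/C filtration; washes in ice-cold Tris·HCl pH 7.4 plus 0.1% BSA. Ki by nonlinear regression using radioligand Ki of 0.41 nM.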

[2] = biological target: T2, Adenosine receptor A3 (Homo sapiens) (UniProt P0DMS8); assay: Displacement of [3H]PSB11 from human adenosine A3 receptor expressed in HEK 293 cells at 10 uM after 1 hr by scintillation counting; assay type: cell-based; settings: HEK293
T2 sequence (whole entry): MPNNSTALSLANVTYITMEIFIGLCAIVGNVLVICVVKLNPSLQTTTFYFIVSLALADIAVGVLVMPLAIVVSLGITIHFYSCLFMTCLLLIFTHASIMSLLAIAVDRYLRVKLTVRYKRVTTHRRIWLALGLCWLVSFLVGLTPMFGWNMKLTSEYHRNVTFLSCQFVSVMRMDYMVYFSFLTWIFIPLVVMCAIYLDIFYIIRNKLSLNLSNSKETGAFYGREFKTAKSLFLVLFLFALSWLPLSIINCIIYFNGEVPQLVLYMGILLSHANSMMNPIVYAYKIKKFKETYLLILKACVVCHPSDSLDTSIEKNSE

Adenosine receptor A2a [3] = biological target: T3, Adenosine receptor A2a (Homo sapiens, UniProt P29274); assay: Displacement of [3H]ZM241385 from human adenosine A2A receptor expressed in HEK 293 cells after 2 hrs by scintillation counting; assay type: cell-based, HEK293
T3 sequence (P29274 whole entry): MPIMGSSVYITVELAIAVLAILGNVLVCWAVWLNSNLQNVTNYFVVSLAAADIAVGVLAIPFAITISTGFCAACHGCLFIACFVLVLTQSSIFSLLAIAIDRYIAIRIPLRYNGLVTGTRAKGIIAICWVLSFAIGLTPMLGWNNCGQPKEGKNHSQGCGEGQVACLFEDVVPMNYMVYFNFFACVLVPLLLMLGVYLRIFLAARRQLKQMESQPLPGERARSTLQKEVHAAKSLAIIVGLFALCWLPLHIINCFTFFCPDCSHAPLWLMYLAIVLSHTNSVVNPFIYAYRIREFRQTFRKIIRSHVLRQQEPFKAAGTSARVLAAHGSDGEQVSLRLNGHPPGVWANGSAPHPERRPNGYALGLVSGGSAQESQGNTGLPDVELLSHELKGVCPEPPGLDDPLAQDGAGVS

[4] = biological target: T4, Adenosine receptor A1 (Homo sapiens) (UniProt P30542); assay: Displacement of [3H]DPCPX from human adenosine A1 receptor expressed in CHO cells at 10 uM after 1 hr by scintillation counting; assay type: cell-based
T4 sequence (whole entry): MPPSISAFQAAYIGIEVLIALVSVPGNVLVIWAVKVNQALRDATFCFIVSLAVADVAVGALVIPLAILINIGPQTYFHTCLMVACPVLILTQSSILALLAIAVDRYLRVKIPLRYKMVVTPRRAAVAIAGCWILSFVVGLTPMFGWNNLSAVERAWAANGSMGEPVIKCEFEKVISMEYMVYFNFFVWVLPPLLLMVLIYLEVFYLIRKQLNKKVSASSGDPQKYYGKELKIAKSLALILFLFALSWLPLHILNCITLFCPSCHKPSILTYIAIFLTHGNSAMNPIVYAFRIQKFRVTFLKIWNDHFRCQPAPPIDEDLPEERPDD

Adenosine receptor A1 = biological target: T5, Adenosine receptor A1 (Homo sapiens, UniProt P30542); assay: Displacement of [3H]DPCPX from human adenosine A1 receptor expressed in CHO cells after 1 hr by scintillation counting; assay type: cell-based
T5 sequence (P30542 whole entry): T4 sequence (whole entry)

Adenosine receptor A2b = biological target: T6, Adenosine receptor A2b (Homo sapiens, UniProt P29275); assay: Displacement of [3H][…] from human adenosine A2B receptor expressed in CHO cells after 2 hrs by scintillation counting; assay type: cell-based; how it was run: as §1
T6 sequence (P29275 whole entry): T1 sequence (whole entry)

Adenosine receptor A3 = biological target: T7, Adenosine receptor A3 (Homo sapiens, UniProt P0DMS8); assay: Displacement of [3H]PSB11 from human adenosine A3 receptor expressed in HEK 293 cells after 1 hr by scintillation counting; assay type: cell-based, HEK293
T7 sequence (P0DMS8 whole entry): T2 sequence (whole entry)

Adenosine receptor A2a [5] = biological target: T3, Adenosine receptor A2a; assay: Displacement of [3H]ZM241385 from human adenosine A2A receptor expressed in HEK 293 cells at 10 uM after 2 hrs by scintillation counting; assay type: cell-based; settings: HEK293

| Compound | inhibition [1] [%] | inhibition [2] [%] | Ki (Adenosine receptor A2a [3]) [nM] | inhibition [4] [%] | Ki (Adenosine receptor A1) [nM] | Ki (Adenosine receptor A2b) [nM] | Ki (Adenosine receptor A3) [nM] | inhibition (Adenosine receptor A2a [5]) [%] |
| --- | --- | --- | --- | --- | --- | --- | --- | --- |
| O=C(Cc1ccccc1)Nc1nn2c(-c3ccco3)nnc2s1 | -8 | 3 | 5100 | 44 |  |  |  |  |
| Nc1nc(-c2ccccc2)nc(-c2ccccc2O)n1 |  |  | 43 |  | 7.2 | 220 | 440 |  |
| COCc1cc(C)nc2sc(-c3nc(N)nc(N(C)C)n3)c(N)c12 | -5 | 33 | 1600 | 35 |  |  |  |  |

Now from value to molecule:

| inhibition [1] [%] | inhibition [2] [%] | Ki (Adenosine receptor A2a [3]) [nM] | inhibition [4] [%] | Ki (Adenosine receptor A1) [nM] | Ki (Adenosine receptor A2b) [nM] | Ki (Adenosine receptor A3) [nM] | inhibition (Adenosine receptor A2a [5]) [%] | Compound |
| --- | --- | --- | --- | --- | --- | --- | --- | --- |
| 32 | 21 | 31000 |  | 510 |  |  |  | COc1nc(N)c(C#N)c(-c2ccc3c(c2)OCO3)c1C#N |
|  | 13 | 300 |  | 900 |  |  |  | N#Cc1cnc(N)nc1-c1ccccc1 |
| 14 | -3 |  |  | 3200 |  |  | 42 | C=CCn1c(=O)[nH]c2nc3cc(NC(C)=O)ccc3nc2c1=O |
